Laboratory results reported in ChEMBL document CHEMBL1122938, “Ribavirin, tiazofurin, and selenazofurin: mononucleotides and nicotinamide adenine dinucleotide analogues. Synthesis, structure, and interactions with IMP dehydrogenase” (J Med Chem, 1985).

Assays:
[1] = Noncompetitive Inhibitory activity against Inosine-5'-monophosphate dehydrogenase using IMP as viable substrate
[2] = Cytotoxicity against P388 cells in culture; format: cell-based; conditions: mouse, read-out: ID50 (the source's name)
Summary of the method: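 P388 cells in log-phase growth exposed in culture to each monophosphate or dinucleotide.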

[3] = Noncompetitive inhibitory activity against Inosine-5'-monophosphate dehydrogenase using NAD as viable substrate
[4] = Noncompetitive inhibitory activity against Inosine-5'-monophosphate dehydrogenase using NAD as viable substrate
[5] = Uncompetitive (mixed) inhibitory activity against Inosine-5'-monophosphate dehydrogenase using NAD as viable substrate
[6] = Uncompetitive Inhibitory activity against Inosine-5'-monophosphate dehydrogenase using IMP as viable substrate
[7] = Inhibitory activity against Inosine-5'-monophosphate dehydrogenase using IMP as viable substrate; Inactive
[8] = Inhibitory activity against Inosine-5'-monophosphate dehydrogenase using NAD as viable substrate; Inactive
[9] = Competitive Inhibitory activity against Inosine-5'-monophosphate dehydrogenase using IMP as viable substrate
[10] = Inhibitory activity against Inosine-5'-monophosphate dehydrogenase using IMP as viable substrate; Inactive.
[11] = Inhibitory activity against Inosine-5'-monophosphate dehydrogenase using NAD as viable substrate; Inactive.

Structure (SMILES)	Ki [1]	CC50 [2]	Ki [3]	Ki [6]	further results
NC(=O)c1ncn(C2O[C@H](COP(=O)(O)OP(=O)(O)OC[C@H]3OC(n4cnc5c(N)ncnc54)[C@H](O)[C@@H]3O)[C@H](O)[C@@H]2O)n1 (stereo not given in full)	148 µM	40 µM	235 µM		
NC(=O)c1c[se]c([C@@H]2O[C@H](COP(=O)(O)O)[C@@H](O)[C@H]2O)n1	170 µM	1.4 µM			Ki [4]: 470 µM
NC(=O)c1csc([C@H]2O[C@@H](COP(=O)(O)OP(=O)(O)OC[C@H]3O[C@@H](c4nc(C(N)=O)cs4)[C@H](O)[C@@H]3O)[C@H](O)[C@@H]2O)n1		4.6 µM		140 µM	Ki [5]: 370 µM
NC(=O)c1csc([C@@H]2O[C@H](COP(=O)(O)O)[C@@H](O)[C@H]2O)n1	265 µM	10 µM			Ki [4]: 405 µM
NC(=O)c1ncn(C2O[C@H](COP(=O)(O)OP(=O)(O)OC[C@H]3OC(n4cnc5c(N)ncnc54)[C@H](O)[C@@H]3O)[C@H](O)[C@@H]2O)c1N (stereo not given in full)		78 µM			Ki [7]: Not Active; Ki [8]: Not Active
NC(=O)c1c[se]c([C@H]2O[C@@H](COP(=O)(O)OP(=O)(O)OC[C@H]3O[C@@H](c4nc(C(N)=O)c[se]4)[C@H](O)[C@@H]3O)[C@H](O)[C@@H]2O)n1		0.6 µM		190 µM	Ki [5]: 240 µM
NC(=O)c1csc([C@H]2O[C@@H](COP(=O)(O)OP(=O)(O)OC[C@H]3O[C@@H](n4cnc5c(N)ncnc54)[C@H](O)[C@@H]3O)[C@H](O)[C@@H]2O)n1		7.5 µM	0.24 µM	0.13 µM	
NC(=O)c1c[se]c(C2O[C@@H](COP(=O)(O)OP(=O)(O)OC[C@H]3OC(n4cnc5c(N)ncnc54)[C@H](O)[C@@H]3O)[C@H](O)[C@@H]2O)n1 (stereo not given in full)		9.8 µM	0.04 µM	0.05 µM	
NC(=O)c1ncn([C@@H]2O[C@H](COP(=O)(O)O)[C@@H](O)[C@H]2O)n1 [RIBAVIRIN MONOPHOSPHATE]		65 µM	2.24 µM		Ki [9]: 4.18 µM
NC(=O)c1ncn([C@@H]2O[C@H](COP(=O)(O)O)[C@@H](O)[C@H]2O)c1N		> 220 µM			Ki [10]: Not Active; Ki [11]: Not Active
